The text below walks through data of PubChem BioAssay AID602169 (The Scripps Research Institute Molecular Screening Center, 2012).

Activity calls are given as the source filed them.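 The calls were made as follows: active = luciferase reporter signal inhibited by 20% or more; inactive = inhibition below 20%.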

This assay has as its system BG1Luc4E2 ER-luciferase reporter inhibition, 24 h. Put plainly: suppression of estradiol-induced ERE reporter expression – BG1Luc4E2 ovarian carcinoma cells, luminescence, counter-screen for AHR activator project, late-stage follow-up (AID 602169). The settings on record: at 10 µM; active compounds read high. Put shortly:
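Times: 5-day estrogen depletion, then 24 h compound exposure at 37 °C. Assay system: BG1Luc4E2 ovarian carcinoma ERE-luciferase reporter cells. Replicates: triplicates. Compound dosing: single dose of 10 µM per compound. Detection: luciferase luminescence after lysis. Buffer or medium: phenol red-free DMEM, charcoal-stripped serum.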
In general terms: The purpose of a counterscreen is to sort out artefacts and off-target activity.
Broadly, the inhibition is the drop in the measured response relative to a control, in per cent. Take `COc1ccc(Cl)cc1C(=O)Nc1ccc(N(C)C(C)=O)cc1`: the inhibition is 2% (inactive).

As to `CN(C)c1nc(N)nc(-c2nc3ccccc3s2)n1`, the inhibition was 44%.

As for `Cc1ccc(-c2cc(-c3cccs3)[nH]n2)c(O)c1`, the inhibition is 20%.

As for `COc1cc2ccccc2cc1C(=O)Nc1ccc(C)cc1`, the inhibition is 40%.

For the compound `Cn1c(C(=O)N2CCC(C(N)=O)CC2)cc2cc(Cl)ccc21`, the inhibition was 4% (inactive).

Turning to `Cc1cc(Nc2ccc(Br)cc2)n2nc(C)nc2n1`, the inhibition is 0% (inactive).

Turning to `COc1ccc(C(=O)Nc2cc(OC)c(NC(=O)c3ccco3)cc2OC)cc1`, the inhibition is 0% (inactive).

Take `O=C(Nc1ccon1)c1cnc2sccn2c1=O`: the inhibition is 34%.

Turning to `CC(=O)c1ccc(NC(=O)c2cc(Cl)nc3ccccc23)cc1`, the inhibition is 2% (inactive).

For `COC(=O)c1ccccc1NC(=O)Cn1ccnc1`, the inhibition was 3% (inactive).

On to `Cn1c(N)c(C(=O)Nc2ccccc2F)sc1=S`, for which the inhibition is 5% (inactive).

Regarding `COc1ccc(NC(=O)c2cccc3c(Br)cccc23)cc1`, the inhibition was 31%.

`Cc1ccccc1-c1nc(-c2cccnc2)no1`: the inhibition is 22%.

As for `CCOc1ccc(-c2cc(C)n3nc(C(N)=O)cc3n2)cc1`, the inhibition was 0% (inactive).

As to `CCCC(=O)Nc1nn(C)c2nc3cc(C)ccc3cc12`, the inhibition was 0% (inactive).

For the compound `Cc1csc(SCC(=O)Nc2ccc(Cl)cn2)n1`, the inhibition is 0% (inactive).

On to `COc1ccccc1NC(=O)Nc1cccnc1`, for which the inhibition was 3% (inactive).

For `O=C1c2ccccc2-c2nc3ccccc3nc21`, the inhibition is 34%.

For the compound `CCC(=O)Nc1cc(OC)c(NC(=O)c2ccccc2)cc1OC`, the inhibition is 1% (inactive).

As to `CCOc1ccccc1NC(=O)c1ccc2nccnc2c1`, the inhibition was 8% (inactive).

Turning to `CCOC(=O)Cc1cc(-c2ccc(O)cc2)nc2ccc3ccccc3c12`, the inhibition was 28%.

With `O=C(CN1CCOCC1)Nc1nc2ccc([N+](=O)[O-])cc2s1`, the inhibition was 11% (inactive).

With `Cc1ccc(Nc2ncccc2C(N)=O)cc1`, the inhibition is 24%.

Regarding `O=C(Nc1cccc(Cl)c1)c1cccnn1`, the inhibition was 2% (inactive).

Regarding `COc1ccccc1C(=O)Nc1ccc(N2CCCCC2)cc1`, the inhibition is 47%.

In the case of `COc1ccccc1NC(=O)c1ccc(C(=O)Nc2ccccc2OC)nc1`, the inhibition was 0% (inactive).

With `COc1ccccc1NC(=O)c1ccc2c(c1)nnn2C`, the inhibition is 0% (inactive).

On to `CCOc1ccc(NC(=O)c2cc3ccccc3cc2OC)cc1`, for which the inhibition was 5.3% (inactive).

For `COc1cc2c(cc1NC(=O)Nc1ccc(C)cc1)oc1ccccc12`, the inhibition was 5% (inactive).

Take `Cc1c(-c2ccn[nH]2)cc(NC(=O)c2ccc(Cl)cc2)c(=O)n1N`: the inhibition is 1% (inactive).

In the case of `Cc1nnc(N2C(=O)c3cccc4c([N+](=O)[O-])ccc(c34)C2=O)s1`, the inhibition is 0% (inactive).

Regarding `CN1CCN(CCCNC(=O)c2cc3c(-c4ccc(Cl)cc4)nn(C)c3s2)CC1`, the inhibition was 0% (inactive).

As for `Cc1nc(N)nc(Nc2ccc(Cl)cc2)c1Br`, the inhibition was 7% (inactive).
